From PubChem BioAssay
MrgX1 antag = antagonists of human MrgX1 receptor, primary screen, HEK293 cells, Fluo-4 calcium flux | BAM8-22 antagonism; hits give low values | B-score at 10 µM | 310,000 tested, 1.3% active;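 active means calcium-response B-score plate-corrected more than 3 library SD below zero, starting fluorescence within 5 deviations, no agonist response on first addition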;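 further: peak minus trough fluorescence over baseline after final BAM8-22 challenge near maximal dose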
Target sequence (Q96LB2 whole entry, looked up): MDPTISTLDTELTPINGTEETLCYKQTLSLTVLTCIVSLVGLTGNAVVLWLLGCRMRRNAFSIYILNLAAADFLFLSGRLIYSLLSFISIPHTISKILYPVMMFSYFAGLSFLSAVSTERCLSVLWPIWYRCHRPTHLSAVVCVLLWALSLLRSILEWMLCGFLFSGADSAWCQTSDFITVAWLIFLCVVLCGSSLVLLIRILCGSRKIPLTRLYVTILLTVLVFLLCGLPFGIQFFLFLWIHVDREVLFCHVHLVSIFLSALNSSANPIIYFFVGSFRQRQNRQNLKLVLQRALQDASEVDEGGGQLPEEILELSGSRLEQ
MrgX1 ag = agonists of human MrgX1 receptor, primary screen, HEK293 cells, Fluo-4 calcium flux; AID 588627, 2011; 310,000 tested, 0.44% active; B-score at 10 µM; Mas-related G-protein coupled receptor member X1 (Homo sapiens), Q96LB2; Fluo-4 calcium fluorescence, agonist mode; hits give high values;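 active means calcium response B-score plate-corrected fluorescence ratio at least 3 library SD, with starting fluorescence B-score inside 5 SD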
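Material – MrgX1-expressing HEK293 cells · Input – 15,000 cells seeded per well · Dosing – compound as first of three additions · Times – overnight seeding, then 1 h dark dye loading · Measured by – kinetic Fluo-4 NW fluorescence of intracellular calcium · Read-out – B-scored fluorescence response ratio · Benchmarks – positive and negative control wells on each plate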
RGS4 pot = RGS4 potentiators or activators, primary screen, cell-based, HEK293 M3R inducible RGS4, calcium flux; carbachol calcium flux Fluo4; hits give low values; B-score at 10 µM; 310,000 tested, 0.92% active; AID 463111, 2010;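 active means B-score of the integrated calcium signal more than 4 SD below the library mean, with starting fluorescence not abnormally high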;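 further: negative B-score means reduced calcium response which marks RGS4 activation or potentiation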
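test system = M3R-expressing HEK293 line, RGS4 induced by doxycycline | probe or stimulus = carbachol at ECmax as muscarinic agonist stimulus | timing = dye loading 30 min 37 °C, buffer rest 30 min RT | signal = calcium dye Fluo4 fluorescence | evaluation = B score from integrated fluorescence ratio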
RGS4 block = RGS4 inhibitors, primary screen, cell-based, HEK293 M3R inducible RGS4, calcium flux | Regulator of G-protein signaling 4 (Homo sapiens), P49798 | Fluo-4 calcium flux; hits give high values; triggered by carbachol at its EC20 | B-score at 10 µM | 310,000 tested, 0.45% active;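 active means B-score, a plate-corrected calcium signal, over three deviations above library mean, with baseline fluorescence within five deviations of library mean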;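 further: RGS4 expression induced by doxycycline in cells with stable M3 receptor; B-score is computed from the integrated fluorescence ratio over baseline after carbachol; higher B-score means a larger calcium signal and so more RGS4 inhibition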
Target sequence (P49798 whole entry, looked up): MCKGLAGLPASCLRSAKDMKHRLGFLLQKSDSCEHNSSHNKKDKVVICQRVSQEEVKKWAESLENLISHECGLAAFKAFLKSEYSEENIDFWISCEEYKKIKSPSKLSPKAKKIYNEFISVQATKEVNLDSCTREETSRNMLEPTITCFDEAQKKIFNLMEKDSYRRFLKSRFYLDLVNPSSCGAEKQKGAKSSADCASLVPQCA
MrgX1 PAM = positive allosteric modulators of MrgX1, primary screen, HEK293 cells, Fluo-4 calcium flux. B-score at 10 µM. FDSS; hits give high values. 310,000 tested, 0.63% active;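 active means plate-corrected calcium response at least 3 library SD above typical, normal starting fluorescence, not activating the receptor alone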;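 further: compound read alongside a low EC10 to EC30 dose of BAM8-22 agonist; peak minus trough fluorescence over baseline measured at the second addition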
MrgX1 PAM conf = MrgX1 positive allosteric modulators, duplicate retest, confirmation, HEK293 cells, Fluo-4 calcium flux. shares compounds with MrgX1 PAM. Fluo-4 calcium fluorescence, FDSS. activation (ratio percentage), % at 10 µM. 1,200 tested, 13% active. AID 602413, 2012;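 active means ratio at least 3 SD above the weak peptide control, stable starting fluorescence, no direct agonism earlier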;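 further: compound followed by low BAM8-22 agonist challenge near EC20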
HEK293 Ca flux = nonspecific calcium signal in parental HEK293, confirmation, counter-screen for MrgX1 antagonist project, parental HEK293 cells, Fluo-4 calcium flux; shares compounds with MrgX1 antag; Fluo-4 calcium fluorescence, FDSS; AID 624111, 2012; 4,000 tested, 2% active; fluorescence ratio F(max-min)/F0 at 10 µM;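 active means duplicate-averaged calcium fluorescence ratio at least three times the standard deviation of buffer wells, a nonspecific response in parental cells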
HEK293 Ca counter = calcium response in parental HEK293 cells, primary screen, counter-screen for MrgX1 allosteric activator project, cell-based, Fluo-4 calcium flux, duplicate; shares compounds with MrgX1 antag; Fluo-4 fluorescence ratio; hits give high values; fluorescence ratio F(max-min)/F0 at 10 µM; 4,000 tested, 0.4% active;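 active means calcium fluorescence ratio, averaged over duplicates, at least 3 SD of the buffer-well ratio, meaning a nonspecific response in receptor-free cells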;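 further: untransfected parental HEK293 lacking MrgX1 used as counterscreen for MrgX1 allosteric activators; fluorescence change taken during the second addition on a kinetic imager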
HEK293 Ca cntr2 = calcium response in parental HEK293 cells, primary screen, counter-screen for MrgX1 agonist project, cell-based, Fluo-4 calcium flux, duplicate, agonist mode; 4,000 tested, 8.7% active; fluorescence ratio F(max-min)/F0 at 10 µM; shares compounds with MrgX1 antag; AID 624115, 2012; Fluo-4 calcium fluorescence (FDSS); hits give high values;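 active means calcium fluorescence ratio at least three times the spread of buffer wells, meaning a non-specific response in parental cells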
An asterisk follows results filed as active; i = inactive; nt = no result shown. An excerpt weighted towards active compounds, which were near 3.5% of everything screened.

SMILES	MrgX1 antag	MrgX1 ag	RGS4 pot	RGS4 block	MrgX1 PAM	MrgX1 PAM conf	HEK293 Ca flux	HEK293 Ca counter	HEK293 Ca cntr2
CCc1nc2ccccc2c(C(=O)O)c1C	i	i	i	i	i	nt	nt	nt	nt
O=C1C2CC=C(Cl)CC2C(=O)N1CCN1CCOCC1 (configuration not stated)	i	i	i	i	i	nt	nt	nt	nt
CCOC(=O)c1c(C)nc2ccccc2c1-c1ccccc1	i	i	i	i	7.6*	i	i	i	i
CCc1ccc2c(c1)[C@H]1OCC[C@H]1[C@@H](c1cccs1)N2	i	i	i	i	9.5*	i	i	i	i
O=C(NN1C(=O)/C(=C/c2ccc(O)cc2)SC1=S)c1cccc(O)c1	i	i	i	i	i	nt	nt	nt	nt
O=C(c1ccc(N2CCN(C(=O)c3ccccc3Br)CC2)cc1)c1cccc(F)c1	i	i	i	i	i	nt	nt	nt	nt
CCN(CC(=O)Nc1ccc(C(=O)Nc2ccc(OC)cc2)cc1)Cc1nc2ccccc2c(=O)[nH]1	i	i	i	i	i	nt	nt	nt	nt
O=S(=O)(Nc1ccon1)c1ccc(Br)cc1	i	i	i	i	i	nt	nt	nt	nt
O=C(NC1CCCCCC1)c1ccc(-n2cnnc2)cc1	i	i	i	i	i	nt	nt	nt	nt
O=c1c2cc(Cl)ccc2nc(-c2ccccc2)n1O	i	i	i	i	i	nt	nt	nt	nt
CC1CCCN(C(=O)CSc2nnc(-c3c[nH]c4ccccc34)o2)C1 (configuration not stated)	i	i	i	i	9.5*	8.7%*	i	i	i
COc1c(S(=O)(=O)NCCCn2ccnc2)ccc(Cl)c1Cl	i	i	i	i	i	nt	nt	nt	nt
CCOC(=O)c1cc(-c2ccc(OC)cc2)nn1-c1ccc(C(=O)O)cc1	i	i	i	i	6.5*	i	i	i	i
Cc1ccc(S(=O)(=O)Nc2ccc(NC(=O)c3c(F)c(F)c(F)c(F)c3F)cc2)cc1	i	i	i	i	i	nt	nt	nt	nt
CCNc1nc2[nH]c(=O)c3c(c2s1)OC(N)=C(C#N)C3c1ccc(C)cc1 (configuration not stated)	i	i	i	i	16*	i	i	i	51*
Cc1ccc(C(=O)COC(=O)CCc2ccc(S(=O)(=O)N3CCCCC3)cc2)cc1	i	i	i	i	i	nt	nt	nt	nt
Fc1cccc(-c2cc3nc4c(c(N5CCC6(CC5)OCCO6)n3n2)CCCC4)c1	i	i	i	i	7.6*	i	i	i	i
CC(=O)c1sc2nc(C)c3c(c2c1N)CCCC3	i	i	i	i	9.7*	i	i	i	i
CC1Cc2ccccc2N1C(=S)NC(=O)c1cccc(Br)c1 (configuration not stated)	i	i	i	i	10*	i	i	i	i
Cc1cccc(C(=O)N[C@H](C(=O)Nc2nccs2)C(C)C)c1	i	i	i	i	24*	i	i	i	i
CC1CCCCN1CC(=O)Nc1ccc2c(c1)OC(F)(F)O2 (configuration not stated)	i	i	i	i	i	nt	nt	nt	nt
CN(C)S(=O)(=O)c1cccc(NC(=O)c2c[nH]c3ccccc23)c1	i	i	i	i	9.9*	i	i	i	i
COc1ccc(Cl)cc1N(CC(=O)Nc1cccc(SC)c1)S(C)(=O)=O	i	i	i	i	8.3*	i	i	i	i
CCOC(=O)c1c(-c2cccs2)csc1N	i	i	i	i	8.4*	i	i	i	i
O=C(N/N=C/C=C/c1ccco1)/C(=C/c1ccccc1)NC(=O)c1ccccc1	i	i	i	i	i	nt	nt	nt	nt
SMILES	MrgX1 antag	MrgX1 ag	RGS4 pot	RGS4 block	MrgX1 PAM	MrgX1 PAM conf	HEK293 Ca flux	HEK293 Ca counter	HEK293 Ca cntr2
C=CCSc1nnc(-c2ccccc2N=Cc2c(C)[nH]n(-c3ccccc3)c2=O)c(=O)[nH]1	i	i	i	i	8.7*	i	i	i	i
Cc1ccc(/C=C/C(=O)Nc2ccc(S(=O)(=O)Nc3ncccn3)cc2)cc1	i	i	i	i	i	nt	nt	nt	nt
Cc1c(NC(=O)CSc2nc3ccccc3s2)c(=O)n(-c2ccccc2)n1C	i	i	i	i	i	nt	nt	nt	nt
Cc1cccc2sc(NS(=O)(=O)c3ccccc3)nc12	i	i	i	i	8.3*	i	i	i	i
COc1cc(/C=C2\SC(=Nc3ccccc3)N(Cc3ccco3)C2=O)ccc1OC(C)C(=O)O (configuration not stated)	i	i	i	i	i	nt	nt	nt	nt
CN(C)CCCOc1ccc2c(c1)Sc1ccccc1CC2=O	i	i	i	i	8.5*	i	i	i	i
COc1ccc(NC(=O)CCNC(=O)c2ccco2)c(OC)c1	i	i	i	i	i	nt	nt	nt	nt
OC[C@H]1O[C@@H](n2cnc3c(Nc4ccccc4)ncnc32)[C@H](O)[C@@H]1O	i	i	i	i	7.1*	i	i	i	i
CCCN(c1ccc(C(=O)OC)cc1)S(=O)(=O)c1ccccc1	i	i	i	i	9.8*	i	i	i	i
CC(NS(=O)(=O)/C=C/c1ccccc1)C(=O)O (configuration not stated)	i	i	i	i	10*	i	i	i	i
CCN(C(=O)c1c(N)cnn1C)c1ccccc1	i	i	i	i	10*	i	i	i	i
